Tests used:
Format in all cases: ADME
Liver microsome [1] = assay: Drug metabolism in human liver microsomes assessed as N-((5-(4-(3-chloro-Drug metabolism in human liver microsomes assessed as 5-(4-(3-chloro-4-(3-fluorobenzyloxy)phenylamino)quinazolin-6-yl)furan-2-carbaldehyde formation at 50 uM for 30 mins by LC/MS/MS analysis; conditions: 0.5 h
Summary of the method: (§1)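 Lapatinib 50 μM (added in DMSO) incubated 30 min at 37°C in 100 mM potassium phosphate pH 7.4 with HLM 1 mg/mL or recombinant CYP3A4+b5 / CYP3A5+b5 100 pmol/mL. Reaction started with NADPH 1 mM. Protein re-isolated by ultracentrifugation (100,000 x g, 4°C, 60 min), washed (KCl/EDTA), resuspended in phosphate buffer, ±2 mM ferricyanide 10 min 37°C, quenched with acetonitrile, then high-resolution LC/MS profiling.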

Cytochrome P450 3A4 [2] = target: T1, Cytochrome P450 3A4 (Homo sapiens, UniProt P08684); assay: Activity of recombinant CYP3A4 (unknown origin) assessed as 2-chloro-4-(6-(5-(hydroxy(2-(methylsulfonyl)ethylamino)methyl)furan-2-yl)quinazolin-4-ylamino)phenol formation at 50 uM for 30 mins by LC/MS/MS analysis; conditions: recombinant enzyme, 0.5 h; summary of the method: as §1
T1 sequence (P08684 whole entry): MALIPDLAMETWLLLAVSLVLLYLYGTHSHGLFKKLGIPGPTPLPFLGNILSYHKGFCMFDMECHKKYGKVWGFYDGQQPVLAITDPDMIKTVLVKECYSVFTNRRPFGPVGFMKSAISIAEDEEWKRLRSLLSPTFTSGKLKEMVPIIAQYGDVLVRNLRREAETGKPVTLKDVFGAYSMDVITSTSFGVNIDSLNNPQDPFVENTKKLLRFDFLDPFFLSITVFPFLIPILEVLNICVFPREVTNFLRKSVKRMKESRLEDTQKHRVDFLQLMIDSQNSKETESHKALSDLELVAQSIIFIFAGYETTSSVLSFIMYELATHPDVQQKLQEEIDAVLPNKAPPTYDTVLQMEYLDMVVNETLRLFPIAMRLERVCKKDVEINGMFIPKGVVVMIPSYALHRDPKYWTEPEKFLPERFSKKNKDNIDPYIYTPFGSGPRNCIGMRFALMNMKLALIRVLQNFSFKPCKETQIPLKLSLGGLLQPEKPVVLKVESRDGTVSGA

CYP3A4 [3] = target: T2, CYP3A4 (Homo sapiens, UniProt P08684); assay: Inhibition of CYP3A4-mediated midazolam 1-hydroxylation in human liver microsomes at 50 uM; conditions: probe midazolam (1-hydroxylation)
T2 sequence (P08684 whole entry): as above
Summary of the method: (§2)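 30 min preincubation with 50 μM test compound (DMSO) and 1 mM NADPH at 37°C in 100 mM potassium phosphate, pH 7.4. Enzyme source was HLM at 1 mg/mL or recombinant CYP3A4 + b5 at 100 pmol/mL. Residual activity assayed with midazolam (30 μM; 5 min; 37°C) at 0.05 mg/mL. 1'-hydroxymidazolam quantified by LC/MS/MS and normalised to solvent controls.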

Cytochrome P450 3A4 [4] = target: T1, Cytochrome P450 3A4; assay: Activity of recombinant CYP3A4 (unknown origin) assessed as 6-(5-(aminomethyl)furan-2-yl)-N-(3-chloro-4-(3-fluorobenzyloxy)phenyl)quinazolin-4-amine formation at 50 uM for 30 mins by LC/MS/MS analysis; conditions: recombinant enzyme, 0.5 h; summary of the method: as §1
Cytochrome P450 3A4 [5] = target: T1, Cytochrome P450 3A4; assay: Activity of recombinant CYP3A4 (unknown origin) assessed as 5-(4-(3-chloro-4-(3-fluorobenzyloxy)phenylamino)quinazolin-6-yl)furan-2-carbaldehyde oxime formation at 50 uM for 30 mins by LC/MS/MS analysis; conditions: recombinant enzyme, 0.5 h; summary of the method: as §1
Cytochrome P450 3A4 [6] = target: T1, Cytochrome P450 3A4; assay: Activity of recombinant CYP3A4 (unknown origin) assessed as N-(3-chloro-4-(3-fluorobenzyloxy)phenyl)-6-(5-((hydroxy(2 (methylsulfonyl)ethyl)amino)methyl)furan-2-yl)quinazolin-4-amine formation at 50 uM for 30 mins by LC/MS/MS analysis; conditions: recombinant enzyme, 0.5 h; summary of the method: as §1
Cytochrome P450 3A5 [7] = target: T3, Cytochrome P450 3A5 (Homo sapiens, UniProt P20815); assay: Activity of recombinant CYP3A5 (unknown origin) assessed as 5-(4-(3-chloro-4-(3-fluorobenzyloxy)phenylamino)quinazolin-6-yl)furan-2-carbaldehyde oxime formation at 50 uM for 30 mins by LC/MS/MS analysis; conditions: recombinant enzyme, 0.5 h; summary of the method: as §1
T3 sequence (P20815 whole entry): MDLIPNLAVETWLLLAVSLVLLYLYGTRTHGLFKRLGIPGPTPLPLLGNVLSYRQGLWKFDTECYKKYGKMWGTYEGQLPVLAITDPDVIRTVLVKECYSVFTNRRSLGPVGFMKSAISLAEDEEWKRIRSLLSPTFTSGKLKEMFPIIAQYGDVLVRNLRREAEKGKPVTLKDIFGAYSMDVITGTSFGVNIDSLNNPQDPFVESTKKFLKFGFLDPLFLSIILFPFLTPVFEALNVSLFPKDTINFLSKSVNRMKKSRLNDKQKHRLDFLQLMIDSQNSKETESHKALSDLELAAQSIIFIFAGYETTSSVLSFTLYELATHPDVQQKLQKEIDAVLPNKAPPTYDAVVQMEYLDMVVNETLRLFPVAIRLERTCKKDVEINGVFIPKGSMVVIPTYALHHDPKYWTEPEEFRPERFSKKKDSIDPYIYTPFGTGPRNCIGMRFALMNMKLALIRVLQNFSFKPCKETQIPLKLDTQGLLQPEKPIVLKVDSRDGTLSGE

Liver microsome [8] = assay: Drug metabolism in human liver microsomes assessed as (5-(4-(3-chloro-4-(3-fluorobenzyloxy)phenylamino)quinazolin-6-yl)furan-2-yl)methanol formation at 50 uM for 30 mins by LC/MS/MS analysis; conditions: 0.5 h; summary of the method: as §1
Cytochrome P450 3A5 [9] = target: T3, Cytochrome P450 3A5; assay: Activity of recombinant CYP3A5 (unknown origin) assessed as 2-chloro-4-(6-(5-((2-(methylsulfonyl)ethylamino)methyl)furan-2-yl)quinazolin-4-ylamino)phenol formation at 50 uM for 30 mins by LC/MS/MS analysis; conditions: recombinant enzyme, 0.5 h; summary of the method: as §1
Liver microsome [10] = assay: Drug metabolism in human liver microsomes assessed as N-(3-chloro-4-(3-fluorobenzyloxy)phenyl)-6-(5-((hydroxy(2 (methylsulfonyl)ethyl)amino)methyl)furan-2-yl)quinazolin-4-amine formation at 50 uM for 30 mins by LC/MS/MS analysis; conditions: 0.5 h; summary of the method: as §1
Liver microsome [11] = assay: Drug metabolism in human liver microsomes assessed as 5-(4-(3-chloro-4-(3-fluorobenzyloxy)phenylamino)quinazolin-6-yl)furan-2-carbaldehyde oxime formation at 50 uM for 30 mins by LC/MS/MS analysis; conditions: 0.5 h; summary of the method: as §1
Cytochrome P450 3A5 [12] = target: T3, Cytochrome P450 3A5; assay: Activity of recombinant CYP3A5 (unknown origin) assessed as N-(3-chloro-4-(3-fluorobenzyloxy)phenyl)-6-(5-((hydroxy(2 (methylsulfonyl)ethyl)amino)methyl)furan-2-yl)quinazolin-4-amine formation at 50 uM for 30 mins by LC/MS/MS analysis; conditions: recombinant enzyme, 0.5 h; summary of the method: as §1
Liver microsome [13] = assay: Drug metabolism in human liver microsomes assessed as 2-chloro-4-(6-(5-(hydroxy(2-(methylsulfonyl)ethylamino)methyl)furan-2-yl)quinazolin-4-ylamino)phenol formation at 50 uM for 30 mins by LC/MS/MS analysis; conditions: 0.5 h; summary of the method: as §1
Cytochrome P450 3A4 [14] = target: T1, Cytochrome P450 3A4; assay: Activity of recombinant CYP3A4 (unknown origin) assessed as 2-chloro-4-(6-(5-((2-(methylsulfonyl)ethylamino)methyl)furan-2-yl)quinazolin-4-ylamino)phenol formation at 50 uM for 30 mins by LC/MS/MS analysis; conditions: recombinant enzyme, 0.5 h; summary of the method: as §1
Cytochrome P450 3A4 [15] = target: T1, Cytochrome P450 3A4; assay: Activity of recombinant CYP3A4 (unknown origin) assessed as 5-(4-(3-chloro-4-(3-fluorobenzyloxy)phenylamino)quinazolin-6-yl)furan-2-carbaldehyde formation at 50 uM for 30 mins by LC/MS/MS analysis; conditions: recombinant enzyme, 0.5 h; summary of the method: as §1
CYP3A4 [16] = target: T2, CYP3A4; assay: Inhibition of recombinant CYP3A4 (unknown origin)-mediated midazolam 1-hydroxylation at 50 uM; conditions: recombinant CYP3A4, probe midazolam (1-hydroxylation); summary of the method: as §2
Cytochrome P450 3A5 [17] = target: T3, Cytochrome P450 3A5; assay: Inhibition of recombinant CYP3A5 (unknown origin)-mediated midazolam 1-hydroxylation at 50 uM in presence of 2 mM ferricyanide; conditions: recombinant enzyme
Summary of the method: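 Recombinant CYP3A5 + b5 (100 pmol/mL) preincubated 30 min at 37°C with test compound (50 μM) in 100 mM potassium phosphate pH 7.4, started with 1 mM NADPH. Then potassium ferricyanide (2 mM final) for 10 min at 37°C, ultracentrifugation, pellet washed. Residual midazolam (30 μM, 5 min, 37°C) 1'-hydroxylation measured by LC/MS/MS, normalized to solvent controls.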

Cytochrome P450 3A4 [18] = target: T1, Cytochrome P450 3A4; assay: Activity of recombinant CYP3A4 (unknown origin) assessed as (5-(4-(3-chloro-4-(3-fluorobenzyloxy)phenylamino)quinazolin-6-yl)furan-2-yl)methanol formation at 50 uM for 30 mins by LC/MS/MS analysis; conditions: recombinant enzyme, 0.5 h; summary of the method: as §1
Liver microsome [19] = assay: Drug metabolism in human liver microsomes assessed as N-((5-(4-(3-chloro-4-(3-fluorobenzyloxy)phenylamino)quinazolin-6-yl)furan-2-yl)methylene)-2-(methylsulfonyl)ethanamine oxide formation at 50 uM for 30 mins by LC/MS/MS analysis; conditions: 0.5 h; summary of the method: as §1
Liver microsome [20] = assay: Drug metabolism in human liver microsomes assessed as 2-chloro-4-(6-(5-((2-(methylsulfonyl)ethylamino)methyl)furan-2-yl)quinazolin-4-ylamino)phenol formation at 50 uM for 30 mins by LC/MS/MS analysis; conditions: 0.5 h; summary of the method: as §1
Cytochrome P450 3A5 [21] = target: T3, Cytochrome P450 3A5; assay: Activity of recombinant CYP3A5 (unknown origin) assessed as 6-(5-(aminomethyl)furan-2-yl)-N-(3-chloro-4-(3-fluorobenzyloxy)phenyl)quinazolin-4-amine formation at 50 uM for 30 mins by LC/MS/MS analysis; conditions: recombinant enzyme, 0.5 h; summary of the method: as §1
Cytochrome P450 3A5 [22] = target: T3, Cytochrome P450 3A5; assay: Activity of recombinant CYP3A5 (unknown origin) assessed as 5-(4-(3-chloro-4-(3-fluorobenzyloxy)phenylamino)quinazolin-6-yl)furan-2-carbaldehyde formation at 50 uM for 30 mins by LC/MS/MS analysis; conditions: recombinant enzyme, 0.5 h; summary of the method: as §1
Cytochrome P450 3A5 [23] = target: T3, Cytochrome P450 3A5; assay: Activity of recombinant CYP3A5 (unknown origin) assessed as 2-chloro-4-(6-(5-(hydroxy(2-(methylsulfonyl)ethylamino)methyl)furan-2-yl)quinazolin-4-ylamino)phenol formation at 50 uM for 30 mins by LC/MS/MS analysis; conditions: recombinant enzyme, 0.5 h; summary of the method: as §1
CYP3A5 = CYP3A5 (Homo sapiens, UniProt P20815); assay: Inhibition of recombinant CYP3A5 (unknown origin)-mediated midazolam 1-hydroxylation at 50 uM; conditions: recombinant CYP3A5, probe midazolam (1-hydroxylation)
CYP3A5, sequence (P20815 whole entry): as above
Summary of the method: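 Recombinant CYP3A5+b5 (100 pmol/mL) preincubated 30 min at 37°C, pH 7.4, with lapatinib 50 μM and 1 mM NADPH. Solvent controls run alongside. Residual activity measured as midazolam (30 μM, 5 min, 37°C) 1'-hydroxylation by LC/MS/MS at 0.05 mg/mL. Measured directly and after ultracentrifugation (100,000 x g, 60 min) with or without 2 mM ferricyanide (10 min). Normalized to solvent control.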

Cytochrome P450 3A4 [24] = target: T1, Cytochrome P450 3A4; assay: Activity of recombinant CYP3A4 (unknown origin) assessed as N-((5-(4-(3-chloro-4-(3-fluorobenzyloxy)phenylamino)quinazolin-6-yl)furan-2-yl)methylene)-2-(methylsulfonyl)ethanamine oxide formation at 50 uM for 30 mins by LC/MS/MS analysis; conditions: recombinant enzyme, 0.5 h; summary of the method: as §1
Cytochrome P450 3A5 [25] = target: T3, Cytochrome P450 3A5; assay: Activity of recombinant CYP3A5 (unknown origin) assessed as (5-(4-(3-chloro-4-(3-fluorobenzyloxy)phenylamino)quinazolin-6-yl)furan-2-yl)methanol formation at 50 uM for 30 mins by LC/MS/MS analysis; conditions: recombinant enzyme, 0.5 h; summary of the method: as §1
Liver microsome [26] = assay: Drug metabolism in human liver microsomes assessed as 6-(5-(aminomethyl)furan-2-yl)-N-(3-chloro-4-(3-fluorobenzyloxy)phenyl)quinazolin-4-amine formation at 50 uM for 30 mins by LC/MS/MS analysis; conditions: 0.5 h; summary of the method: as §1
Cytochrome P450 3A5 [27] = target: T3, Cytochrome P450 3A5; assay: Activity of recombinant CYP3A5 (unknown origin) assessed as N-((5-(4-(3-chloro-4-(3-fluorobenzyloxy)phenylamino)quinazolin-6-yl)furan-2-yl)methylene)-2-(methylsulfonyl)ethanamine oxide formation at 50 uM for 30 mins by LC/MS/MS analysis; conditions: recombinant enzyme, 0.5 h; summary of the method: as §1

## CS(=O)(=O)CCNCc1ccc(-c2ccc3ncnc(Nc4ccc(OCc5cccc(F)c5)c(Cl)c4)c3c2)o1 [LAPATINIB]
Liver microsome [1]
  Drug metabolism: metabolite_detected
Cytochrome P450 3A4 [2]
  Drug metabolism: metabolite_detected
CYP3A4 [3]
  inhibition at 50 µM: 45%
Cytochrome P450 3A4 [4]
  Drug metabolism: metabolite_detected
Cytochrome P450 3A4 [5]
  Drug metabolism: metabolite_detected
Cytochrome P450 3A4 [6]
  Drug metabolism: metabolite_detected
Cytochrome P450 3A5 [7]
  Drug metabolism: metabolite_detected
Liver microsome [8]
  Drug metabolism: metabolite_detected
Cytochrome P450 3A5 [9]
  Drug metabolism: metabolite_detected
Liver microsome [10]
  Drug metabolism: metabolite_detected
Liver microsome [11]
  Drug metabolism: metabolite_detected
Cytochrome P450 3A5 [12]
  Drug metabolism: metabolite_detected
Liver microsome [13]
  Drug metabolism: metabolite_detected
Cytochrome P450 3A4 [14]
  Drug metabolism: metabolite_detected
Cytochrome P450 3A4 [15]
  Drug metabolism: metabolite_detected
CYP3A4 [16]
  inhibition at 50 µM: 45%
Cytochrome P450 3A5 [17]
  inhibition (INH): Active
Cytochrome P450 3A4 [18]
  Drug metabolism: metabolite_detected
Liver microsome [19]
  Drug metabolism: metabolite_detected
Liver microsome [20]
  Drug metabolism: metabolite_detected
Cytochrome P450 3A5 [21]
  Drug metabolism: metabolite_detected
Cytochrome P450 3A5 [22]
  Drug metabolism: metabolite_detected
Cytochrome P450 3A5 [23]
  Drug metabolism: metabolite_detected
CYP3A5
  inhibition at 50 µM: < 15%
Cytochrome P450 3A4 [24]
  Drug metabolism: metabolite_detected
Cytochrome P450 3A5 [25]
  Drug metabolism: metabolite_detected
Liver microsome [26]
  Drug metabolism: metabolite_detected
Cytochrome P450 3A5 [27]
  Drug metabolism: metabolite_detected

Reference: ChEMBL document CHEMBL3525913, “Metabolism-dependent inhibition of CYP3A4 by lapatinib: evidence for formation of a metabolic intermediate complex with a nitroso/oxime metabolite formed via a nitrone intermediate” (Drug Metab Dispos, 2013)
